Source: PubChem BioAssay
Lung fibro prol: blocks proliferation of human lung fibroblasts | AID 719 | LL 47 human lung fibroblast viability, ATP luminescence; stronger effect = lower value | viability, % at 10 µM | actives 1.1% (n = 85,000);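 active means viability at or below 50% in the single dose screen; inactive means viability above 50%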;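 further: compound exposure lasted 72 h before the ATP readout; 100% = median luminescence of untreated cell-only wells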
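test system = LL 47 human lung fibroblasts | amount = 1,150 fibroblasts seeded per well | medium = 15% FBS in IMEM | times = overnight cell rest, 72 h compound treatment at 37 °C | measured by = CellTiter-Glo luminescence measuring cellular ATP | read-out = viability percentage against median untreated-cell control | benchmarks = cell-only wells, no compound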
H69AR growth 86K: growth inhibitors of human H69AR lung tumor cells; H69AR lung tumor viability, ATP luminescence, 72 h; stronger effect = lower value; viability, % at 10 µM; actives 6% (n = 85,000); AID 598;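 active means viability at or below 40%; inactive means viability above 40%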;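 further: multidrug resistant small cell line overexpressing MRP-1 efflux transporter; 100% = mean luminescence of untreated control wells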
HUVEC inhibit: inhibitors of human endothelial cell proliferation | AID 648 | viability, % at 10 µM (by protocol) | HUVEC proliferation, CellTiter-Glo luminescence, 72 h; stronger effect = lower value | actives 1.1% (n = 86,000);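 active means viability at or below 30%; inactive means viability above 30%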;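 further: 100% = median luminescence of DMSO-only cell control wells on each plate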
PTEN del growth: PTEN-deleted cell growth suppression; HCT116 PTEN-null viability, CellTiter-Glo, 60 h; stronger effect = lower value; viability, % at 10 µM; actives 1.2% (n = 140,000); AID 827;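 active means viability at or below a set limit, 4 SD under the median of all tested compounds, cut at about 3.7% in these data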;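 further: PTEN knockout HCT116 line with beta catenin targeted HCT116 as companion control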
HCT116 bCat-KO: beta-catenin-lacking colon tumor cell growth suppression | HCT116 beta-catenin knockout viability, CellTiter-Glo, 60 h; stronger effect = lower value | viability, % at 10 µM | actives 1.5% (n = 140,000) | AID 818;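 active means viability at or under a set limit, the compound median less 4 SD, cut at about 6% in these data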;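 further: 0% = Hyamine 1622 control at 20 µM and 100% = untreated cell control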
* hit, by the source's call; nt = no result shown. The sample as a whole holds a higher share of hits than the screen did.

SMILES	Lung fibro prol	H69AR growth 86K	HUVEC inhibit	PTEN del growth	HCT116 bCat-KO
CCOC(=O)C1=NN(c2ccccc2C)C2=NC(C)=C(C(=O)OC)C(c3cccc(OC)c3)N12 (stereo not drawn)	nt	nt	nt	94	93
CCOC(=O)c1sc(NC(=O)CSc2nccc(C)n2)c(C#N)c1C	95	7.2*	89	5	11
Cc1ccc(C)c(NC(=S)NC(NC(=O)Cc2cccc3ccccc23)C(Cl)(Cl)Cl)c1 (stereo not drawn)	4.4*	2.3*	4.3*	2.6*	17
C/C=C/C=N/NC(=O)CN(c1ccc(Br)cc1)S(=O)(=O)c1ccccc1	nt	nt	nt	85	85
COc1ccccc1N1CCN(CCCNC(=O)Nc2ccccc2C)CC1	95	99	120	87	88
Cn1c(=O)[nH]c(=O)c2c1nc(Br)n2CCCSc1nc2ccccc2o1	60	16*	57	17	20
CO/N=C/C(=N\Nc1ccc(C)cc1)C(=O)c1ccc(OC)cc1	55	22*	54	32	28
COc1cc(/C=C2\CC/C(=C\c3cc(OC)c(O)c(OC)c3)C2=O)cc(OC)c1O	nt	nt	nt	2.5*	2.1*
Cc1ccccc1OCCC(=O)Nc1ccc(Cl)cc1F	nt	nt	nt	91	98
NC(=O)c1c(NC(=O)c2ccco2)sc2c1CCC2	89	63	76	92	90
COC(=O)c1ccc2c(=O)n(CC3CCCO3)c(SCC(=O)Nc3ccccc3Cl)nc2c1 (stereo not drawn)	80	8.2*	47	2.2*	2.5*
CN1CCN(Cc2cc(=O)oc3cc4c(cc23)CCC4)CC1	100	85	93	92	79
O=C(Nc1ccc(O)c(-c2nc3ccccc3s2)c1)c1cc(=O)c2ccccc2o1	nt	nt	nt	22	31
CCOCC(=O)Nc1cccc(OC)c1	96	28*	91	95	93
CN(C)CCCOc1cccc(Oc2ccccc2)c1	nt	nt	nt	80	70
COc1ccc(C2=Nn3c(nnc3-c3cccnc3)SC2)cc1OC	45*	85	71	nt	nt
c1ccc2c(c1)[nH]c1c(NCC3CCCO3)ncnc12 (stereo not drawn)	93	70	87	80	72
CC1CCCC(C)N1C(=O)CSc1nnc(-c2c[nH]c3ccccc23)o1 (stereo not drawn)	89	83	80	84	76
COc1ccccc1OCC(=O)NC1CCCCCC1	99	99	97	100	95
Cc1ccc(S(=O)(=O)N2CCCN(S(=O)(=O)c3ccc(C(F)(F)F)cc3)CC2)cc1	49*	48	60	18	10
COc1cccc(-c2ccc(C#N)c(SCC(=O)NCCc3cccc(Cl)c3)n2)c1	nt	nt	nt	73	71
CSc1nncc(=O)[nH]1	3.6*	109	105	44	52
Cc1ccnc(NC(=O)c2cccc(NS(=O)(=O)c3ccccc3C)c2)c1	nt	nt	nt	111	87
COc1ccc(C2c3c(ncn(Cc4ccco4)c3=N)Oc3ccc4ccccc4c32)cc1 (stereo not drawn)	nt	nt	nt	1.6*	2.2*
Fc1ccc(-c2cc(C(F)(F)F)nc(NCc3cccs3)n2)cc1	nt	nt	nt	76	72
SMILES	Lung fibro prol	H69AR growth 86K	HUVEC inhibit	PTEN del growth	HCT116 bCat-KO
O=C1c2cccc3c(N4CCCCC4)ccc(c23)C(=O)N1c1ccc(Cl)cn1	98	31*	79	nt	nt
Nc1nc(-c2ccccc2)cc(N2CCCCC2)n1	56	23*	57	13	12
Cc1c(Cl)ccc(S(=O)(=O)N2CCN=C2c2ccccc2)c1Cl	nt	nt	nt	74	78
N#C/C(=N\Nc1cccc2ccccc12)c1nnc2n1CCCCC2	nt	nt	nt	89	96
Cc1ccc(S(=O)(=O)N2CCC(C(=O)Nc3nnc(-c4ccco4)s3)CC2)cc1	67	38*	61	100	92
O=C(C[n+]1ccc(-c2nnc3n2CCC3)cc1)c1ccc(Cl)cc1	nt	nt	nt	105	96
O=C(Nc1ncc(Cc2ccccc2)s1)c1cccs1	81	69	71	68	82
Fc1ccc(COc2ccc(/C=N/n3cnnc3)cc2)cc1	105	88	112	83	90
Clc1ccc(C(c2ccccc2)N2CCNCC2)cc1 (stereo not drawn)	88	37*	83	30	36
